The species entered for one data set is Cavia porcellus. Description: Inhibition of guinea pig VAP-1.
For the next data set, the system named is Cricetinae. Kind of data set: Inhibition of hamster VAP-1.
The target of data set [1] is T1, Amine oxidase [copper-containing] 3 (Rattus norvegicus) (UniProt O08590).
T1 sequence (whole entry): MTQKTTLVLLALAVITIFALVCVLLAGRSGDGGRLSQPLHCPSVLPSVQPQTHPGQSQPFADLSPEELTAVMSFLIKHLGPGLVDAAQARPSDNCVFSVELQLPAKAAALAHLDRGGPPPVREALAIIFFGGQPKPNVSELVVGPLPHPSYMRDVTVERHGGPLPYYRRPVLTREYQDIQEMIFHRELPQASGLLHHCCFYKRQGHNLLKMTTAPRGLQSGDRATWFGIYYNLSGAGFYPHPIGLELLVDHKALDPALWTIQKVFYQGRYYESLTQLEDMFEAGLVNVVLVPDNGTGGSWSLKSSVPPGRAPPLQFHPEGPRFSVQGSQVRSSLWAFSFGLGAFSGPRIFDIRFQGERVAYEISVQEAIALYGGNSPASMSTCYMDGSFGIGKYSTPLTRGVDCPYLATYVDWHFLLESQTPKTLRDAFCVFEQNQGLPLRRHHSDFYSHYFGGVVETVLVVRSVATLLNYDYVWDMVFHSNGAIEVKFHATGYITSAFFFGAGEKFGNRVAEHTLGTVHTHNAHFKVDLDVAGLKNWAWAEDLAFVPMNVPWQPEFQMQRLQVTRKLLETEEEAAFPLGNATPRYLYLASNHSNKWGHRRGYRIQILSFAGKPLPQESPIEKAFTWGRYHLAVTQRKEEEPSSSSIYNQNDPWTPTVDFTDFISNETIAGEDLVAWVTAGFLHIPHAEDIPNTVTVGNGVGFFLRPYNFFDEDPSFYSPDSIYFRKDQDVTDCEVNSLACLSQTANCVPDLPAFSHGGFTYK
Description: Inhibition of rat VAP-1.

Data set [2] addresses T2, Diamine oxidase [copper-containing] (Sus scrofa) (UniProt Q9TRC7).
T2 sequence (whole entry): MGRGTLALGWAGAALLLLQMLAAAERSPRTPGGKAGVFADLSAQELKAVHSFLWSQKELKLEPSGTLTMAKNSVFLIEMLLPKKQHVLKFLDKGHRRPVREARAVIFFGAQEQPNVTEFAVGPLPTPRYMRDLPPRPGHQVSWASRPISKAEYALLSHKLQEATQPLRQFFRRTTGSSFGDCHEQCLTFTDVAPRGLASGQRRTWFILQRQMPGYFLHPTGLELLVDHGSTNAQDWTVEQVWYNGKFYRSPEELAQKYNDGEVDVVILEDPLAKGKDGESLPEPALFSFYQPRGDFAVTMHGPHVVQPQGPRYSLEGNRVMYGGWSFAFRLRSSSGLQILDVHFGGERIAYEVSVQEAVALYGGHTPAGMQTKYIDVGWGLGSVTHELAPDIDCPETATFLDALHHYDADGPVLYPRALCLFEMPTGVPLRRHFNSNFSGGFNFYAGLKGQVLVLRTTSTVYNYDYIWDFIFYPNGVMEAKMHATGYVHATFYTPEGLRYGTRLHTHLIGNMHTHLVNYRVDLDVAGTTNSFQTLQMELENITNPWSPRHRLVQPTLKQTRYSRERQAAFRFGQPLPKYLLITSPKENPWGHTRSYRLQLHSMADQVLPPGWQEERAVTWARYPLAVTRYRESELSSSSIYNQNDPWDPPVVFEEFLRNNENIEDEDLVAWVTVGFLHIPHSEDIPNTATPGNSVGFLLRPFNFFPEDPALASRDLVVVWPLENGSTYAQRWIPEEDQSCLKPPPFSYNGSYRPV
Kind of data set: Inhibition of pig kidney DAO at 50 uM.

Another data set addresses T3, MAO-B (Homo sapiens, UniProt P27338).
T3 sequence (P27338 whole entry): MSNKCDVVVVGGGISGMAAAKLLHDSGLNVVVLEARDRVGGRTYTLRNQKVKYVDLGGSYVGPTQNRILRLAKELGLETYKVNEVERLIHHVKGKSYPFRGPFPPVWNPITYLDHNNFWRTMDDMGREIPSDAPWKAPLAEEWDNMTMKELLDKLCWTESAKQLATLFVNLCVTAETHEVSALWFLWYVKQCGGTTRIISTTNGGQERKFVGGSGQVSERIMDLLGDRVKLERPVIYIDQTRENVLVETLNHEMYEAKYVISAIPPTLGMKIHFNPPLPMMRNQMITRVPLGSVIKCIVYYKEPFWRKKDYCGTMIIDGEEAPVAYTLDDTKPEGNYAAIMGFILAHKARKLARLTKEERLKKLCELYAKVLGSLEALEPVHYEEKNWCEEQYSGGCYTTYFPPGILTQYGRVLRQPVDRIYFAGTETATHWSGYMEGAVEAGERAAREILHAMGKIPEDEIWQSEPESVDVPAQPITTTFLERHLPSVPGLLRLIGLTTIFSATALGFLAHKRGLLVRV
Description: Inhibition of human recombinant MAO-B expressed in baculovirus infected BTI insect cells using vanillic acid/tyramine as substrate at 20 uM incubated for 30 mins prior to tyramine addition measured after 1 hr by spectrophotometry. To be noted: probe tyramine (with vanillic acid). In outline: (§1)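 Peroxidase-coupled colorimetric assay as for VAP-1, with 1 mM vanillic acid in place of 2,4-dichlorophenol and 0.5 mM tyramine (final) as substrate. Conditions: 0.2 M potassium phosphate pH 7.6, 500 μM 4-aminoantipyrine, 4 U/ml HRP, 30 min preincubation at 37 °C, then 1 h at 37 °C; A490 read. Enzymes: purified human MAO-A or MAO-B from baculovirus-infected BTI insect cells, or total MAO-A/B extracted from rat liver mitochondria. Single-concentration percent inhibition.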

Another data set deals with T4, MAO-A (Homo sapiens, UniProt P21397).
T4 sequence (P21397 whole entry): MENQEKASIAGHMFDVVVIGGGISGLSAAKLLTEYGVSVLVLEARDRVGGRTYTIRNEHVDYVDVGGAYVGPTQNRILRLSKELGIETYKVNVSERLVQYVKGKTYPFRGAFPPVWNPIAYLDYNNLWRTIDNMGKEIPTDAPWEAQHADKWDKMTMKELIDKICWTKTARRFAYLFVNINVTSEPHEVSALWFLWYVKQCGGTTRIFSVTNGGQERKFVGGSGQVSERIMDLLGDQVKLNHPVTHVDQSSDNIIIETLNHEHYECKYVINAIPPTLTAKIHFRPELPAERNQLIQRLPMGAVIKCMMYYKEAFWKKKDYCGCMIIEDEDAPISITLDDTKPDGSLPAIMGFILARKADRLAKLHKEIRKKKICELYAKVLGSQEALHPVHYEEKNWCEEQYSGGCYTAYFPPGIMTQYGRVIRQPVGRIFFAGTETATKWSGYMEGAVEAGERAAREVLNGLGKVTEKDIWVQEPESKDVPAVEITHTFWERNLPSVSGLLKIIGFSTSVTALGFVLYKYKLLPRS
Kind of data set: Inhibition of human recombinant MAO-A expressed in baculovirus infected BTI insect cells using vanillic acid/tyramine as substrate at 20 uM incubated for 30 mins prior to tyramine addition measured after 1 hr by spectrophotometry. To be noted: probe tyramine (with vanillic acid). The essentials: as §1

The species entered for the next data set is Rattus norvegicus. Kind of data set: Inhibition of rat liver MAO using vanillic acid/tyramine as substrate at 100 uM incubated for 30 mins prior to tyramine addition measured after 1 hr by spectrophotometry. The essentials:
as §1

A short description of data set [3]: Inhibition of cynomolgus monkey recombinant VAP-1 transfected in CHO cells using 2,4-dichlorophenol/benzylamine as substrate incubated for 30 mins prior to benzylamine addition measured after 1 hr by spectrophotometry. The data set is classed as cell-based, Macaca fascicularis. The essentials:
(§2)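 Coupled colorimetric H2O2 assay with lysate of CHO cells stably expressing full-length VAP-1 of the listed species, dosed to give 0.6 A490/h. Conditions: 0.2 M potassium phosphate pH 7.6, 1 mM 2,4-dichlorophenol, 500 μM 4-aminoantipyrine, 4 U/ml HRP, inhibitor 1 nM–50 μM. Preincubated 30 min at 37 °C, then 1 mM benzylamine (final) for 1 h at 37 °C; A490 read, background-corrected, percent inhibition versus control, IC50 fitted; mean of two to six experiments ± SE.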

Data set [4] has as its target T5, Amine oxidase [copper-containing] 3 (Mus musculus) (UniProt O70423).
T5 sequence (whole entry): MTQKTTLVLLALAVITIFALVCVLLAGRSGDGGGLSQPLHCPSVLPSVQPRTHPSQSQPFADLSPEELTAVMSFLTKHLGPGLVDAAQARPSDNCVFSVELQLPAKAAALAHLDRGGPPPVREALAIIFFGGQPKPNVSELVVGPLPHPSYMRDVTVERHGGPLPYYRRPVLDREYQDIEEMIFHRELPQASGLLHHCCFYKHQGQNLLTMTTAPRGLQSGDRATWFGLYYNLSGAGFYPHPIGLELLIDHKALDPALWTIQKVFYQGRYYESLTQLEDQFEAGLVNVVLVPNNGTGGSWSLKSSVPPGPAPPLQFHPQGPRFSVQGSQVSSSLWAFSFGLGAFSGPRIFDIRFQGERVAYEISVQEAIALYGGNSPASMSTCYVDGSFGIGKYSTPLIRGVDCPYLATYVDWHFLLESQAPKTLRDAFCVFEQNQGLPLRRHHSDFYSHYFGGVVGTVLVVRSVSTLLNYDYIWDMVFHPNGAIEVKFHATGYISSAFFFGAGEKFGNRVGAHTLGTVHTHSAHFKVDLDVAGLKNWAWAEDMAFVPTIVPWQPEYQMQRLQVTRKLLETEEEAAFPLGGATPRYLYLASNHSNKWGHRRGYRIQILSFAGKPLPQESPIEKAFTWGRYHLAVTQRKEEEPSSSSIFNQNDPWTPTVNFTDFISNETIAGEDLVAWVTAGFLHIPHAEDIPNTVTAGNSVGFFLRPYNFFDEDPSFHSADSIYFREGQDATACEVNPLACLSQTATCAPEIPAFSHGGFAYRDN
Kind of data set: Inhibition of mouse recombinant VAP-1 transfected in CHO cells using 2,4-dichlorophenol/benzylamine as substrate at 1 nM to 50 uM incubated for 30 mins prior to benzylamine addition measured after 1 hr by spectrophotometry. The data set is classed as cell-based. In outline: as §2

For data set [5], the target named is T6, Amine oxidase [copper-containing] 3 (Homo sapiens, UniProt Q16853).
T6 sequence (Q16853 whole entry): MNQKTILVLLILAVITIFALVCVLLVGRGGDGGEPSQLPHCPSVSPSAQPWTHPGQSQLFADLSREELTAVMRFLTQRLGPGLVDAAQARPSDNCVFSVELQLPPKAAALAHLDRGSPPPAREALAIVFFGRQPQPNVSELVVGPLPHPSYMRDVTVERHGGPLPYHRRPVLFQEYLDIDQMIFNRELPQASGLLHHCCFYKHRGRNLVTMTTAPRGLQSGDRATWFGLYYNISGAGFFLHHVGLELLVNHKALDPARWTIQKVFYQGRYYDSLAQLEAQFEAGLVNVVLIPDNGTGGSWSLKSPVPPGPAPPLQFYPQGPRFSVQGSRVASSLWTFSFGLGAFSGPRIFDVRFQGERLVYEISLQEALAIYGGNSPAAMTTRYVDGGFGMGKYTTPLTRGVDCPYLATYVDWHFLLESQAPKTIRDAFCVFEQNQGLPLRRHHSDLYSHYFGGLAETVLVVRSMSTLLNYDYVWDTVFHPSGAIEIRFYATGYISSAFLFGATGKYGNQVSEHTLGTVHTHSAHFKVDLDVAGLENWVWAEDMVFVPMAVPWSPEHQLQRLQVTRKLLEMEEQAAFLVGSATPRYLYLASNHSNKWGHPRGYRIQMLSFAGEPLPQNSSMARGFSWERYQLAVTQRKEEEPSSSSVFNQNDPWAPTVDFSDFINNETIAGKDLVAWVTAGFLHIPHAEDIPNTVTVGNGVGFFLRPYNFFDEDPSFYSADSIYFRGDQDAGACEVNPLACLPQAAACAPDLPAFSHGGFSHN
Kind of data set: Inhibition of human recombinant VAP-1 transfected in CHO cells using 2,4-dichlorophenol/benzylamine as substrate incubated for 30 mins prior to benzylamine addition measured after 1 hr by spectrophotometry. The data set is classed as cell-based. In outline:
as §2

Data set [6] deals with T6, Amine oxidase [copper-containing] 3. Description: Binding affinity to human recombinant VAP-1 by surface plasmon resonance analysis. The essentials:
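Surface plasmon resonance binding kinetics: recombinant purified VAP-1 amine-coupled to a CM5 chip after preconcentration in 10 mM Na acetate pH 4.4 with 10 μM CuCl2.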

Data set [7] concerns the target T2, Diamine oxidase [copper-containing] (Sus scrofa). Description: Inhibition of pig kidney DAO at 100 uM.

Molecules are shown by their SMILES. Active and inactive are the calls of the source. No cut-off for these calls is given here.

On to `CN1CCN(c2ccc(Nc3cc(=O)n(-c4ccc(Cl)cc4)nc3-c3nc[nH]n3)cc2)CC1`, for which the inhibition result (in the data set listed under Cavia porcellus; in the data set with Cricetinae; in data set [1]) was “inactive” in each case. Moreover, the inhibition is 36% in data set [2], 18% in the data set listed under Rattus norvegicus and 23% in [4]. Moreover, the inhibition at 1 h, 20 µM turned out to be 1% at MAO-B and 3% at MAO-A. Further, the figures for the 50% inhibitory concentration (IC50) in data set [3] and in data set [5] were 26 nM and 20 nM, respectively.
For the compound `O=c1cc(NC2CCCCC2)c(-c2nc[nH]n2)nn1-c1ccccc1`, the inhibition entry (in the data set filed under Cavia porcellus; in the data set with Cricetinae; in data set [1]) was “inactive” throughout. Moreover, the Kd in data set [6] was determined as 170 nM. Besides, the results for the inhibition (in data set [7]; in the data set filed under Rattus norvegicus; in data set [4]) were 40%, 3% and 24%, respectively. The results for the inhibition at 1 h, 20 µM at MAO-B and at MAO-A were 13% and 4%, respectively. Further, the concentration for half-maximal inhibition (IC50) in data set [3] came out at 130 nM; in data set [5], 71 nM.
Consider `CC(C)Nc1cc(=O)n(-c2ccccc2)nc1-c1nc[nH]n1`, for which the inhibition entry (in the data set filed under Cavia porcellus; with Cricetinae; in data set [1]) was “inactive” in each case. Also, the Kd in data set [6] was found to be 200 nM. Moreover, the figures for the inhibition (in [7]; in the data set filed under Rattus norvegicus; in data set [4]) were 30%, 8% and 10%, respectively. The 50% inhibitory concentration (IC50) in data set [3] was 250 nM; in data set [5], 290 nM.
